Active and inactive are the calls of the source. No cut-off for these calls is given here.
Experiments:
[1] = biological target: T1, Induced myeloid leukemia cell differentiation protein Mcl-1 (Homo sapiens, UniProt Q07820); test: Induction of MCL1 long isoform degradation in CRBN-/- human OPM2 cells assessed as protein abundance at 300 nM pre-incubated for 72 hrs followed by cycloheximide addition and measured after 120 mins by immunoblot analysis (reference value: 37%); format: cell-based
Method in brief: (§1)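 Cycloheximide chase: cells were treated for 72 h with DMSO or degrader, with cycloheximide added for the final 30, 60 or 120 min. OPM2 and MM1.S cells were used, and wild-type OPM2 was compared with OPM2 CRBN-/- at 60 and 120 min. MCL1 was detected by immunoblot.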

[2] = biological target: T2, Protein cereblon/Induced myeloid leukemia cell differentiation protein Mcl-1 (Homo sapiens) (UniProt Q07820+Q96SW2); test: Protac activity at Cereblon/MCL1 short isoform in wild type human OPM2 cells assessed as MCL1 short isoform level at 300 nM pre-incubated for 72 hrs followed by cycloheximide addition and measured after 60 mins by immunoblot analysis (reference value: 64%); format: cell-based
T2 sequence (Q07820 whole entry, looked up, canonical isoform): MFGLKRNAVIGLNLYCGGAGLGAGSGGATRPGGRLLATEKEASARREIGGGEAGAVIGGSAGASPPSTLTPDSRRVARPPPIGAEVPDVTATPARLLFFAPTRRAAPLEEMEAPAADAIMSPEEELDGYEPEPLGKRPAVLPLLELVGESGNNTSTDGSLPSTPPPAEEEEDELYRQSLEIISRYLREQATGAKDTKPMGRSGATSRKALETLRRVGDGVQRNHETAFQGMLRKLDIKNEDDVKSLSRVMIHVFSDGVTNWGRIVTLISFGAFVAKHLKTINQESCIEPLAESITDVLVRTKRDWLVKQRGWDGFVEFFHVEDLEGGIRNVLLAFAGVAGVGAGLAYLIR
T2 sequence (Q96SW2 whole entry, looked up, canonical isoform): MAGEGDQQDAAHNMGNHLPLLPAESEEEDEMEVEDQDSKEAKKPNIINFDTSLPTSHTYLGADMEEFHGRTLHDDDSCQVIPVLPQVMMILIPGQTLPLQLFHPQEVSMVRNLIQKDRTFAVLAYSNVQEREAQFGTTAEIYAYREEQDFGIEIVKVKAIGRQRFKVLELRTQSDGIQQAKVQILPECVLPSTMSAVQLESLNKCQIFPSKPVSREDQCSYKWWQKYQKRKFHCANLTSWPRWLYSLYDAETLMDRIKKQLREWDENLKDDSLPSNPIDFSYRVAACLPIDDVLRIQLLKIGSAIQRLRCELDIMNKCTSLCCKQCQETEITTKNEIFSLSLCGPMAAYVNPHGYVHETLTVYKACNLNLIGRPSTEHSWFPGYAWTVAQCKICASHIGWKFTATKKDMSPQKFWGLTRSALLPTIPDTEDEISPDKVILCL
Method in brief: (§2)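 OPM2 wild-type and OPM2 CRBN-/- cells were treated for 72 h with compound or DMSO, with cycloheximide present for the final 60 or 120 min. MCL1 was detected by immunoblot.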

[3] = biological target: T2, Protein cereblon/Induced myeloid leukemia cell differentiation protein Mcl-1 (Homo sapiens); test: Protac activity at Cereblon/MCL1 in human OPM2 cells assessed as protein abundance at 500 nM after 48 hrs by immunoblot analysis relative to control; format: cell-based
Method in brief: (§3)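 OPM2 multiple myeloma cells, wild type or CRBN-knockout, were treated for 48 h with degrader or DMSO vehicle. MCL1 long and short isoforms were detected by immunoblot and levels compared with DMSO controls.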

[4] = biological target: T2, Protein cereblon/Induced myeloid leukemia cell differentiation protein Mcl-1 (Homo sapiens); test: Protac activity at Cereblon/MCL1 short isoform in wild type human OPM2 cells assessed as MCL1 short isoform abundance at 100 nM after 48 hrs by immunoblot analysis relative to control; format: cell-based
Method in brief: (§4)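 OPM2 wild-type cells, run alongside the CRBN-/- line, were treated for 48 h with compound or DMSO. The MCL1 long and short isoforms were then measured by immunoblot against the DMSO control.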

[5] = biological target: T2, Protein cereblon/Induced myeloid leukemia cell differentiation protein Mcl-1 (Homo sapiens); test: Protac activity at Cereblon/MCL1 long isoform in wild type human OPM2 cells at 100 nM after 48 hrs by immunoblot analysis relative to control; format: cell-based; method in brief: as §3
[6] = biological target: T1, Induced myeloid leukemia cell differentiation protein Mcl-1; test: Binding affinity to His-tagged biotinylated human MCL1 by surface plasmon resonance method
[7] = biological target: T2, Protein cereblon/Induced myeloid leukemia cell differentiation protein Mcl-1 (Homo sapiens); test: Protac activity at Cereblon/MCL1 long isoform in human OPM2 cells assessed as MCL1 long isoform level at 300 nM pre-incubated for 72 hrs followed by cycloheximide addition and measured after 30 mins by immunoblot analysis (reference value: 98%); format: cell-based; method in brief: as §1
[8] = biological target: T2, Protein cereblon/Induced myeloid leukemia cell differentiation protein Mcl-1 (Homo sapiens); test: Protac activity at Cereblon/MCL1 short isoform in wild type human OPM2 cells assessed as MCL1 short isoform level at 300 nM pre-incubated for 72 hrs followed by cycloheximide addition and measured after 120 mins by immunoblot analysis (reference value: 14%); format: cell-based; method in brief: as §2
[9] = biological target: T2, Protein cereblon/Induced myeloid leukemia cell differentiation protein Mcl-1 (Homo sapiens); test: Protac activity at Cereblon/MCL1 long isoform in human OPM2 cells assessed as MCL1 long isoform level at 300 nM pre-incubated for 72 hrs followed by cycloheximide addition and measured after 60 mins by immunoblot analysis (reference value: 84%); format: cell-based; method in brief: as §1
[10] = biological target: T2, Protein cereblon/Induced myeloid leukemia cell differentiation protein Mcl-1 (Homo sapiens); test: Protac activity at Cereblon/MCL1 in human OPM2 cells assessed as protein abundance at 100 nM after 48 hrs by immunoblot analysis relative to control; format: cell-based; method in brief: as §3
[11] = biological target: T2, Protein cereblon/Induced myeloid leukemia cell differentiation protein Mcl-1 (Homo sapiens); test: Protac activity at Cereblon/MCL1 short isoform in human MM1S cells assessed as MCL1 short isoform level at 300 nM pre-incubated for 72 hrs followed by cycloheximide addition and measured after 30 mins by immunoblot analysis (reference value: 100%); format: cell-based; method in brief: as §1
[12] = biological target: T2, Protein cereblon/Induced myeloid leukemia cell differentiation protein Mcl-1 (Homo sapiens); test: Protac activity at Cereblon/MCL1 long isoform in human MM1S cells assessed as MCL1 long isoform level at 300 nM pre-incubated for 72 hrs followed by cycloheximide addition and measured after 30 mins by immunoblot analysis (reference value: 96%); format: cell-based; method in brief: as §1
[13] = biological target: T2, Protein cereblon/Induced myeloid leukemia cell differentiation protein Mcl-1 (Homo sapiens); test: Protac activity at Cereblon/MCL1 long isoform in human OPM2 cells assessed as MCL1 long isoform abundance at 250 nM after 24 hrs by immunoblot analysis relative to control; format: cell-based
[14] = biological target: T2, Protein cereblon/Induced myeloid leukemia cell differentiation protein Mcl-1 (Homo sapiens); test: Protac activity at Cereblon/MCL1 short isoform in human OPM2 cells assessed as MCL1 short isoform level at 300 nM pre-incubated for 72 hrs followed by cycloheximide addition and measured after 60 mins by immunoblot analysis (reference value: 49%); format: cell-based
Method in brief: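 OPM2 or MM1.S cells were treated for 72 h with compound or DMSO. Cycloheximide was added for the final 30, 60 or 120 min. MCL1 was read by immunoblot and compared with DMSO-treated cells as a normal-turnover reference.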

[15] = biological target: T2, Protein cereblon/Induced myeloid leukemia cell differentiation protein Mcl-1 (Homo sapiens); test: Protac activity at Cereblon/MCL1 in human OPM2 cells assessed as protein abundance at 25 nM after 48 hrs by immunoblot analysis relative to control; format: cell-based; method in brief: as §3
[16] = biological target: T2, Protein cereblon/Induced myeloid leukemia cell differentiation protein Mcl-1 (Homo sapiens); test: Protac activity at Cereblon/MCL1 in human OPM2 cells at 500 nM after 3 hrs in presence of proteasome inhibitor bortezomib by immunoblot analysis; format: cell-based
Method in brief: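 OPM2 cells were treated for 3 h with DMSO, degrader and/or the proteasome inhibitor bortezomib, then immunoblotted for MCL1.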

[17] = biological target: T1, Induced myeloid leukemia cell differentiation protein Mcl-1; test: Induction of MCL1 short isoform degradation in CRBN-/- human OPM2 cells assessed as protein abundance at 250 nM after 48 hrs by immunoblot analysis relative to control; format: cell-based; method in brief: as §3
[18] = biological target: T1, Induced myeloid leukemia cell differentiation protein Mcl-1; test: Induction of MCL1 long isoform degradation in CRBN-/- human OPM2 cells assessed as protein abundance at 100 nM after 48 hrs by immunoblot analysis relative to control; format: cell-based; method in brief: as §3
[19] = biological target: T2, Protein cereblon/Induced myeloid leukemia cell differentiation protein Mcl-1 (Homo sapiens); test: Protac activity at Cereblon/MCL1 long isoform in wild type human OPM2 cells assessed as protein abundance at 50 nM after 48 hrs by immunoblot analysis relative to control; format: cell-based; method in brief: as §3
[20] = biological target: T2, Protein cereblon/Induced myeloid leukemia cell differentiation protein Mcl-1 (Homo sapiens); test: Protac activity at Cereblon/MCL1 short isoform in human OPM2 cells assessed as MCL1 short isoform abundance at 100 nM after 24 hrs by immunoblot analysis relative to control; format: cell-based
[21] = biological target: T2, Protein cereblon/Induced myeloid leukemia cell differentiation protein Mcl-1 (Homo sapiens); test: Protac activity at Cereblon/MCL1 short isoform in wild type human OPM2 cells assessed as MCL1 short isoform abundance at 50 nM after 48 hrs by immunoblot analysis relative to control; format: cell-based; method in brief: as §4
OPM-2 = test: Cytotoxicity against CRBN-/- human OPM2 cells assessed as reduction in cell viability at 50 to 10000 nM after 48 hrs by CellTiter-96 Cell Viability Assay; format: cell-based; details: opm-2, 48 h, 10 µM
[22] = biological target: T2, Protein cereblon/Induced myeloid leukemia cell differentiation protein Mcl-1 (Homo sapiens); test: Protac activity at Cereblon/MCL1 short isoform in wild type human OPM2 cells assessed as MCL1 short isoform abundance at 500 nM after 48 hrs by immunoblot analysis relative to control; format: cell-based; method in brief: as §4
[23] = biological target: T2, Protein cereblon/Induced myeloid leukemia cell differentiation protein Mcl-1 (Homo sapiens); test: Protac activity at Cereblon/MCL1 long isoform in human MM1S cells assessed as MCL1 long isoform level at 300 nM pre-incubated for 72 hrs followed by cycloheximide addition and measured after 120 mins by immunoblot analysis (reference value: 55%); format: cell-based; method in brief: as §1
[24] = biological target: T2, Protein cereblon/Induced myeloid leukemia cell differentiation protein Mcl-1 (Homo sapiens); test: Protac activity at Cereblon/MCL1 long isoform in wild type human OPM2 cells assessed as MCL1 long isoform level at 300 nM pre-incubated for 72 hrs followed by cycloheximide addition and measured after 60 mins by immunoblot analysis (reference value: 84%); format: cell-based; method in brief: as §1
[25] = biological target: T2, Protein cereblon/Induced myeloid leukemia cell differentiation protein Mcl-1 (Homo sapiens); test: Protac activity at Cereblon/MCL1 short isoform in human MM1S cells assessed as MCL1 short isoform level at 300 nM pre-incubated for 72 hrs followed by cycloheximide addition and measured after 120 mins by immunoblot analysis (reference value: 80%); format: cell-based; method in brief: as §1

T1 sequence (Q07820 whole entry, canonical isoform): as the sequence (Q07820 whole entry, looked up, canonical isoform) above

Q: What does the source list for `Cc1nn(C)c(COc2ccc(N3CCN(S(=O)(=O)N(C)C)CC3)cc2)c1-c1cccc2c(CCCOc3cccc4ccccc34)c(C(=O)O)n(CCN3CCN(C(=O)COc4cccc5c4C(=O)N(C4CCC(=O)NC4=O)C5=O)CC3)c12` (stereo unspecified)?
A: Activity [1]: 39%; Activity [2]: 14%; Activity [3]: 58%; Activity [4]: 53%; Activity [5]: 69%; Kd [6]: 30 nM; Activity [7]: 88%; Activity [8]: 2%; Activity [9]: 58%; Activity [10]: 63%; Activity [11]: 74%; Activity [12]: 90%; Activity [13]: 73%; Activity [14]: 8%; Activity [15]: 89%; Activity [16]: inactive; Activity [17]: 97%; Activity [18]: 90%; Activity [19]: 100%; Activity [20]: 59%; Activity [21]: 79%; Activity (OPM-2): Toxic; Activity [22]: 20%; Activity [23]: 40%; Activity [24]: 66%; Activity [25]: 34%
